S100A4 MyoIIA: inhibitors of human S100A4 binding to myosin IIA peptide; P26447; S100A4/TAMRA-MyoIIA peptide fluorescence polarization; inhibition, % at 10.7 µM; 0.14% of 360,000 active;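 active = mean inhibition of at least 70% across replicates, with every replicate also reaching that level; inconclusive = mean inhibition reaches 70% but some replicates fall short; inactive = mean inhibition below 70%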
Target sequence (P26447 whole entry, looked up): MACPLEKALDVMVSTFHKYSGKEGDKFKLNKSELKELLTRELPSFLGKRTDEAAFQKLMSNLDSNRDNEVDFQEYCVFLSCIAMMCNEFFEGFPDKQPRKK
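Test system: S100A4 monomer protein; Medium: HEPES pH 7.2 with CaCl2, KCl, NaCl, DTT, Triton; Probe or stimulus: TAMRA-labelled myosin IIA heavy-chain peptide probe, 5 nM; Doses: one dose per compound; Times: polarization read 5 min after assay mix addition, stable 5–60 min; Benchmarks: neutral control DMSO, positive control TFP.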
ERAP1 inh: inhibitors of human ERAP1 aminopeptidase | 0.15% of 340,000 active | inhibition, % at 10.7 µM | Q9NZ08 | recombinant ERAP1, Leu-AMC fluorescence, 60 min;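 active = mean replicate inhibition of at least 30%, or all replicates individually reaching that 30% level; inactive = mean below 30% and not every replicate reaching it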;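 also: 0% = neutral control wells and 100% = L-leucinethiol positive control wells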
ARNT TACC3 PPI: disrupts binding between human ARNT and TACC3. Q9Y6A5. 0.66% of 390,000 active. inhibition, % at 9.99 µM. AlphaScreen His-ARNT PAS-B/GST-TACC3 binding, luminescence; TACC3 fragment carries E629A point mutation;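 active = mean inhibition of replicates at least 50% and at least half of replicates each reaching 50%; inconclusive = half or more replicates reach 50% but mean below 50%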;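 also: 0% = complete ARNT plus TACC3 wells and 100% = ARNT alone without TACC3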
rRNA inh HTS: inhibitors of bacterial rRNA selective over humanized ribosomes. 1.6% of 350,000 active. GFP signal change (wild-type ribosome), % (concentration not given with the values). E. coli WT GFP vs humanized-ribosome RFP mutants, fluorescence, 24 h; active compounds read low; DMSO median 0, no signal -100. AID 720706;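 active = significant combined selectivity score with lowered wild-type GFP, culture density cut under 30%, mutant RFP and density less affected; inactive = any of these conditions unmet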
PGC1a acetyl inh: lowers PGC1a acetylation signal in U2OS cells; AlphaScreen anti-acetyl-lysine; with virally co-expressed GCN5 acetyltransferase; inhibition, % at 15.6 µM; 0.17% of 350,000 active;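 active = every replicate shows inhibition of at least 40%; inconclusive = mean inhibition at least 40% but some replicate below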;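 also: 0% = neutral control wells and 100% = positive control wells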
Casp6 inh: caspase-6 (human) enzyme inhibition; P55212; purified caspase-6, Z-VEID-R110 cleavage fluorescence; inhibition, % at 12.5 µM; 0.53% of 350,000 active; AID 686996;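 active = mean inhibition across replicates at least about 35%, with every replicate also reaching that limit, limit read from the data; inconclusive = only one of the two criteria met; inactive = neither criterion met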;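 also: 0% = median of neutral control wells and 100% = no fluorescence left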
Target sequence (P55212 24-179 limits assumed): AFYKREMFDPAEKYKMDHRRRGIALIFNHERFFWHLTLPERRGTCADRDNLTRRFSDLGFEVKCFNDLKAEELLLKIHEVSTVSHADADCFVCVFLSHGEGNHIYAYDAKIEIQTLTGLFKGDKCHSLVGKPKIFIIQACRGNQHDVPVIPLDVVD
Target sequence (P55212 194-293 limits assumed): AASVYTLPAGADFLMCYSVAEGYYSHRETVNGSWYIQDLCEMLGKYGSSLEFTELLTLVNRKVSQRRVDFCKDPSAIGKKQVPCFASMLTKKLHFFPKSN
HepG2 cytotox: cytotoxic compounds in HepG2 cells. shares compounds with rRNA inh HTS. HepG2 viability, ATP luminescence, 72 h. activity change, negative = cytotoxicity, unspecified at 26 µM. 30 tested, under 10 active. AID 743480;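 active = compounds whose fitted half-maximal signal-loss concentration is at most twice their highest valid dose; inconclusive = flat curve with 30 to 70% signal loss, or poor fit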
AID977621: growth inhibition of wild-type GFP E. coli, dose response, H69 mutant RFP, cherry-pick; shares compounds with rRNA inh HTS; E. coli wild-type GFP strain growth, fluorescence, 24 h; activity change, negative = inhibition at 50 µM; 1,900 tested, under 10 active; AID 977621;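 active = Wild-type ribosome reporter drop at least double the humanized mutant ribosome reporter drop, growth loss under a set limit; inconclusive = no clear call, values can overlap the other calls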;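 also: wild-type GFP and H69 mutant RFP strains grown together 50/50 in each well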
AID977628: E. coli growth inhibition, wild-type GFP versus h24 humanized RFP strain, dose response, h24 mutant RFP vs wild-type GFP, cherry-pick; shares compounds with rRNA inh HTS; E. coli WT GFP strain growth, fluorescence, 24 h; activity change, negative = inhibition at 50 µM; 1,900 tested, under 10 active;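 active = compound lowering the normal-ribosome reporter at least twice as much as the humanized-ribosome reporter, growth loss under a set limit; inconclusive = no clear call, values can overlap the other calls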;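 also: wild-type GFP and h24 humanized RFP strains co-cultured 1 to 1 per well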
* = called active by the depositor; ? = inconclusive; · = no result shown; ! = repeats disagree. Rows were chosen to be rich in hits. Some 2.4% of all compounds tested hit in one or more screens of this group.

SMILES	S100A4 MyoIIA	ERAP1 inh	ARNT TACC3 PPI	rRNA inh HTS	PGC1a acetyl inh	Casp6 inh	AID977621	AID977628	others
O=C(CCC(=O)c1cccs1)OCC(=O)c1ccc(Cl)s1	0	3	-5	-18*	·	2	-16	·
CC(=O)Nc1nc(C)c(-c2csc(Nc3ccccn3)n2)s1	-7	5	9	-20*!	4	-5	0.27	·
O=C(NCCCN1CCOCC1)c1sc2cc([N+](=O)[O-])ccc2c1Cl	·	·	0	·	0	·	·	-8.6
Cc1ccc(Cn2cnc3ccccc32)cc1	-2	-1	5	-25*	8	-3	-13	-0.7
COC(=O)CC1COc2ccccc2N1C(=O)c1ccc(Br)cc1 (stereo not drawn)	-1	-5	3	-25*	1	4	-1.5	2.9
COc1ccccc1-c1noc2ncnc(Nc3ccccc3C)c12	-6	-2	·	-27*	-6	-1	-6.9	-17
C[C@@H]1CCCCO[C@H](CN(C)C)[C@H](C)CN([C@H](C)CO)C(=O)c2cc(NC(=O)Nc3cccc4ccccc34)ccc2O1	-3	-2	17	-1	-9	-6	-24	·
Cc1ccsc1C(=O)OCC(=O)N1CCc2ccccc2C1	-2	1	4	-22*	0	-3	-8.9	·
CC(=O)NC[C@@H]1[C@H](c2ccc(-c3ccccc3)cc2)[C@H](CO)N1C(=O)C1CCC1	13	-1	0	-4	3	-2	·	·
Cc1c(CCOC(=O)C23CC4CC(CC(C4)C2)C3)sc[n+]1Cc1ccccc1	7	-2	14	-27*	·	-2	-1.9	2.8
Cc1noc(C)c1NC(=O)Nc1ccc2c(c1)C(=O)N([C@@H](C)CO)C[C@H](C)[C@H](CN(C)C(=O)Nc1ccc3c(c1)OCO3)OCCCC[C@H](C)O2	-2	0	-1	2	0	1	·	?
CSc1nc(SCCN(C)C)c2c3c(sc2n1)COC(C)(C)C3	-2	-3	11	-23*	·	-2	·	2.5
COc1cccc(/C=N/N(C)C2=NS(=O)(=O)c3ccccc32)c1O	-1	-1	13	-2	-4	-3	·	·
O=C(Nc1nc2ccccc2n1CCN1CCOCC1)c1ccccc1	-6	2	3	-16*	9	0	-32	-26
Cc1noc(C)c1NC(=O)Nc1ccc2c(c1)C(=O)N([C@@H](C)CO)C[C@@H](C)[C@H](CN(C)C(=O)Nc1ccc3c(c1)OCO3)OCCCC[C@@H](C)O2	-4	1	-2	1	-4	0	?	13
O=C(NCc1ccccc1)[C@H]1[C@H](CO)[C@H]2Cn3c(ccc(/C=C/c4ccccc4)c3=O)[C@@H]1N2CC1CC1	7	-1	·	-12	-3	-1	·	·
CC(C)N1CC2(CC(c3ccccc3C(F)(F)F)=NO2)CN1C(=O)c1ccco1 (stereo not drawn)	-8	·	·	-20*	-15	0	·	?
COC(=O)C1=CO[C@@H](O[C@@H]2O[C@H](CO)[C@@H](O)[C@H](O)[C@H]2O)C2C1CC(O)O[C@H]2C (stereo partly drawn)	3	·	-4	4	·	0	·	·
Cc1noc(C)c1NC(=O)Nc1ccc2c(c1)C(=O)N([C@H](C)CO)C[C@H](C)[C@H](CN(C)C(=O)Nc1ccc3c(c1)OCO3)OCCCC[C@@H](C)O2	16	-2	-2	5	3	-1	-7.1	?
CCOC(=O)C1(CCCc2ccccc2)CCN(C(=O)CCn2cncn2)CC1	1	-1	3	-20*	1	1	-4.1	-11
CSc1nc(N)nc(SC2C=CCCC2)c1C#N (stereo not drawn)	-2	4	-14	-24*	-2	2	·	?	HepG2 cytotox=23
O=C(Cc1ccncc1)NCC[C@H]1CC[C@H](NC(=O)Nc2ccc(F)cc2)[C@H](CO)O1	-2	0	·	2	3	0	·	·
COC(=O)C(Cc1ccccc1)NC(=O)c1ccc(C)cc1 (stereo not drawn)	-2	-2	-8	-2	·	3	·	·
CCc1ccc(NC(=O)CCc2c(C)nn(-c3ccc(N4CCCCC4)nn3)c2C)cc1	6	-2	3	-23*	-9	-3	4.5	?
CC(C)(C)S(=O)(=O)Cc1nc(-c2ccc(Cl)c(Cl)c2)cs1	-4	2	16	-15*	·	1	-1	-2.6
SMILES	S100A4 MyoIIA	ERAP1 inh	ARNT TACC3 PPI	rRNA inh HTS	PGC1a acetyl inh	Casp6 inh	AID977621	AID977628	others
CCc1ccc(C2=CC(c3cc(Br)ccc3F)n3ncnc3N2)cc1 (stereo not drawn)	·	·	6	·	-1	·	·	·
CC1=Nc2cc(C(=O)O)ccc2Sc2ccc(Br)cc21	-6	-1	6	-5	-1	17	·	·
COc1ccc(-n2cc(-c3ccccc3)c3c(N4CCOCC4)ncnc32)cc1	-1	-2	-2	-29*	5	·	·	?	HepG2 cytotox=15
CCCNC(=O)N1CC2(CCN(C(=O)C3CCC3)CC2)c2c([nH]c3cc(OC)ccc23)[C@H]1CO	-2	-1	·	-1	1	-1	·	·
O=C(C1CCCC1)N1CC[C@H]2[C@H](CO)Nc3ccc(Br)cc3[C@H]21	-27	0	·	1	-9	3	·	·
O=C(Cc1ccccn1)N[C@@H]1CC[C@@H](CCn2cc(-c3cccnc3)nn2)O[C@H]1CO	-63	-5	-9	0	-7	0	·	·
Cc1noc(C)c1NC(=O)Nc1cccc2c1O[C@H](CN(C)S(=O)(=O)c1cn(C)cn1)[C@H](C)CN([C@@H](C)CO)C2=O	3	2	6	-2	-2	-1	·	·
CC(OC(=O)COc1ccccc1)C(=O)NC1CCCC1 (stereo not drawn)	1	-2	-27	-18*	9	-248	·	-8.7
COc1ccc(OC)c(NC(=O)c2c3c(nc4ccccc24)CCC3)c1	-4	-2	-3	-22*	-5	3	·	?
Nc1ccccc1Sc1c[nH]c2ccccc12	-6	-3	3	-26*	-30	-2	-0.73	-11
COC(=O)CN1C(=S)N(c2ccc(F)cc2)C(=O)C1CC(=O)Nc1ccc(OC)cc1 (stereo not drawn)	-1	-1	-5	-22*	6	1	·	-13
COc1ccc(-c2csc(NC(=O)c3ccccc3S(C)(=O)=O)n2)cc1	-4	-3	3	-36*	-5	2	-6.3	?
CC1CCCCN1CC(O)COCCC12CC3CC(CC(C3)C1)C2 (stereo not drawn)	-3	10	6	-29*	-19	3	-23	·
CC(C)NC(=O)N1[C@H](C(=O)N2CCOCC2)[C@@H](CO)[C@@H]2Cn3c(ccc(-c4ccc(F)cc4)c3=O)[C@@H]21	-9	3	5	0	·	-2	·	·
CN(C)CCCNC(=O)C[C@@H]1CC[C@H]2[C@H](COc3ccc(NS(C)(=O)=O)cc3C(=O)N2C)O1	20	-1	-8	2	2	1	·	·
